Source: PubChem BioAssay
In the library only some 2% were active in any assay of this set; here they are far more common.
AI-2 QS mod – modulators of Vibrio harveyi AI-2 quorum sensing system; 300,000 compounds, 0.4% hits; AID 2094; activity change, % at 7.5 µM; Vibrio harveyi JMH597 AI-2 luminescence/OD600 ratio, 9 h; active compounds read low; strain lacks LuxN and CqsS sensors; 0 = neutral-control median; in the data active = activity change below about -75%, passing the limit was not always enough; inconclusive = no clear call, values can overlap the other calls;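 note: luminescence divided by OD600 gain over 9 h not by final OD600 alone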
T cruzi inh – T. cruzi replication inhibition. T. cruzi beta-gal in NIH3T3, luminescence, 90 h. inhibition, % (no concentration beside the values). 300,000 compounds, 1.4% hits;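 active = mean inhibition across valid replicates above about 55%, limit read from the data; inconclusive = mean below that limit but half or more replicates reach it; inactive = mean below it, under half of replicates reach it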;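 note: signal also drops with host cell toxicity which is not excluded here; 0% = plate median of DMSO wells and 100% = zero luminescence signal; higher percent means less beta-gal luminescence so fewer parasites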
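System – NIH/3T3 host cells with β-galactosidase reporter T. cruzi · Doses – single 50 nL compound addition per well in DMSO · Reagent – 5000 T. cruzi trypomastigotes/well · Medium – Low-serum DMEM with 2% FBS · Timing – ≥90 h infection period, 3 h prior cell attachment · Evaluation – parasite load inhibition, % · Technique – GalScreen luminescence, 60 min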
ARNT-TACC3 inh – disruptors of human ARNT/TACC3 interaction. Q9Y6A5. AlphaScreen His-ARNT PAS-B/GST-TACC3 binding, luminescence; TACC3 fragment carries E629A point mutation. inhibition, % at 9.99 µM. 390,000 compounds, 0.66% hits;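 active = mean inhibition of replicates at least 50% and at least half of replicates each reaching 50%; inconclusive = half or more replicates reach 50% but mean below 50%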;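 note: 0% = complete ARNT plus TACC3 wells and 100% = ARNT alone without TACC3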
HIF activator – HIF pathway transcriptional activation. 300,000 compounds, 0.32% hits. activation, % at 7.5 µM (by protocol). AID 1910. U2OS HRE-luciferase reporter, luminescence; normalized: DMSO 0%, desferrioxamine 100%;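 active = mean activation of at least 10% of the iron chelator positive control signal, with at least half of replicates also reaching 10%; inconclusive = mean and replicate majority disagree about reaching 10%; inactive = mean and most replicates under 10%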
* hit, by the source's call; ? = inconclusive; . = no result given.

SMILES | AI-2 QS mod | T cruzi inh | ARNT-TACC3 inh | HIF activator
COCCNC(=O)C[C@H]1C[C@@H]2c3cc(NS(=O)(=O)c4ccc(F)cc4)ccc3O[C@@H]2[C@@H](CO)O1 | . | . | -1.7 | .
COC(=O)CN1C(=O)[C@H]2[C@@H](c3ccc(C)o3)N3C(=O)CN(CC4CC4)C(=O)[C@@]3(Cc3ccccc3)[C@H]2C1=O | 9.6 | -21.7 | -4.9 | 286.7*
CC(C)C[C@@H](C(=O)NC1CC1)N1C(=O)N2CCc3c([nH]c4ccccc34)[C@@]2(C)C1=O | 12.9 | -5.8 | -0.1 | -0.2
Cc1nc(C)c(-c2ccc(SCC(=O)Nc3cccc(F)c3)nn2)s1 | 5.0 | 15.1 | -3.8 | 0.8
Nc1nc(-c2ccccc2)[nH]c(=O)c1N=O | -48.1 | 8.6 | 36.5 | 0.3
Cc1onc(-c2ccccc2)c1C(=O)Nc1ccc(S(=O)(=O)N2CCCCC2)cc1 | 51.7 | -33.2 | 0.2 | .
CCOC(=O)/C(N=Nc1ccc(F)cc1)=C(/O)c1ccc([N+](=O)[O-])cc1 | 15.7 | 0.9 | . | 14.0*
O=C(CCN1CCCCC1)NCC[C@H]1CC[C@H](NC(=O)c2ccc(F)cc2)[C@@H](CO)O1 | . | . | -15.5 | .
Clc1ccc2c(N/N=C/c3ccc(Br)cc3)ccnc2c1 | 16.2 | 47.0 | 4.5 | -0.5
O=C(CCSc1ccc(Br)cc1)c1ccc(O)cc1 | -77.4* | 23.9 | -8.4 | 0.1
CC(C)Cn1c(N)c(C(=O)CSc2nc3ccccc3c(=O)n2CCCN2CCOCC2)c(=O)n(C)c1=O | 12.5 | 54.6* | . | -0.2
C[C@H](CO)N1C[C@H](C)[C@@H](CN(C)S(=O)(=O)c2ccc(Cl)cc2)Oc2ccc(NC(=O)Nc3ccccc3)cc2C1=O | . | . | 4.7 | .
COc1ccc(CC(=O)Nc2cc(Cl)ccc2O)cc1 | -94.1* | -2.6 | -1.7 | -0.1
N#C/C(=C/C=C/c1ccccc1)C(=O)Nc1ccccc1 | . | 69.0* | -1.0 | 0.4
COc1ccc2nc(NN=C(C)c3ccccn3)cc(C)c2c1 | . | . | 70.4* | .
Cc1ccc(C)c(N(CC(=O)N/N=C/c2ccc(-c3ccc([N+](=O)[O-])cc3)o2)S(=O)(=O)c2ccccc2)c1 | 30.0 | 72.4* | -9.1 | -0.1
CCCN(CCC)S(=O)(=O)c1ccc(NC(=O)c2cc(C(=O)OC)cc([N+](=O)[O-])c2)cc1 | 17.4 | 74.1* | -5.4 | -0.8
CNC(=O)c1nnsc1S(=O)c1ccc(Cl)cc1 (centres undefined) | ? | 60.3* | -28.4 | -0.1
CCCN1CCC(N(C)CCc2ccc(OC)c(OC)c2)CC1 | 2.9 | 56.1* | -7.2 | 0.0
Cc1cc(C(=O)Nc2cccc3c2O[C@@H](CN(C)C(=O)NC2CCCCC2)[C@H](C)CN([C@@H](C)CO)C3=O)n(C)n1 | . | . | -1.9 | .
COc1ccc(NC(=O)N(C)C[C@@H]2Oc3ccc(NC(=O)NC(C)C)cc3C(=O)N([C@H](C)CO)C[C@@H]2C)cc1 | . | . | -6.5 | .
COc1ccc(-c2oc3c4c(cc(OC)c3c(=O)c2CC=C(C)C)OC(C)(C)C=C4)c(OC)c1 | 43.0 | 65.3* | . | -0.4
CCOc1cc(CNc2cccc3ccccc23)cc(Br)c1OCC(=O)NC(C)(C)C | 9.3 | 54.5* | 1.2 | -1.1
CC1CCN(S(=O)(=O)c2ccc(C(C)C)cc2)CC1 | -88.4* | 8.0 | . | 0.1
Cc1cc(C)c2[nH]c(=O)c(CN(Cc3ccc4c(c3)OCO4)Cc3nnnn3C3CCCC3)cc2c1 | 15.2 | 71.2* | 2.6 | -0.5
SMILES | AI-2 QS mod | T cruzi inh | ARNT-TACC3 inh | HIF activator
CN(c1ccccc1)S(=O)(=O)c1ccc(C(=O)Nc2ccncc2)cc1 | 6.3 | 69.8* | 3.6 | -0.1
c1ccc(COc2ccccc2CNC23CC4CC(CC(C4)C2)C3)cc1 | 34.9 | 56.2* | -11.6 | -0.5
C[C@@H]1CN([C@H](C)CO)C(=O)c2cc(NC(=O)Nc3ccc(C(F)(F)F)cc3)ccc2O[C@@H](C)CCCCO[C@@H]1CN(C)C(=O)Cc1ccccc1 | . | . | -0.9 | .
CCC(C)NS(=O)(=O)c1ccc(S(=O)(=O)N(CCc2ccc(OC)c(OC)c2)Cc2cccs2)cc1 (centres undefined) | 43.2 | 57.2* | -9.9 | -0.8
COc1ccc(C(=O)c2cn[nH]c2-c2ccc(C)cc2O)cc1 | -86.2* | -4.7 | -1.6 | 0.7
O=C(COC(=O)c1ccc([N+](=O)[O-])o1)NC1CCCC1 | . | . | 48.0* | .
COc1cccc(N=Nc2ccc(O)c3ncccc23)c1 | 33.1 | 34.4 | 20.0 | 6.7
C[C@@H]1CCCCO[C@H](CN(C)S(=O)(=O)c2ccccc2)[C@H](C)CN([C@H](C)CO)C(=O)c2cc(N(C)C)ccc2O1 | . | . | 23.6 | .
Cc1c(C(=O)N2CCN(S(=O)(=O)c3ccc(F)cc3)CC2)oc2ccccc12 | 3.8 | 56.0* | -5.2 | 0.0
C[C@@H]1CCCCO[C@@H](CN(C)C(=O)c2ccccc2)[C@H](C)CN([C@H](C)CO)C(=O)c2cc(NC(=O)c3ccncc3)ccc2O1 | . | . | -22.0 | .
CCC(=O)N1CC[C@@H]2[C@@H](CO)Nc3ccc(-c4cccc(C#N)c4)cc3[C@@H]21 | . | . | 0.0 | .
COc1ccc(NC(=O)N[C@H]2CC[C@@H](CCNC(=O)CCN3CCCCC3)O[C@@H]2CO)cc1 | . | . | 7.5 | .
O=C(O)c1cc(=O)c2ccccc2[nH]1 | . | . | 6.7 | .
Cc1ccc(S(=O)(=O)c2nnn3c2nc(N2CCCCC2)c2ccccc23)cc1 | -3.1 | 61.4* | 0.9 | 0.8
COc1ccc(CN2CCCC(CNC(=O)c3ccc(F)cc3)C2)c(F)c1 (centres undefined) | 15.1 | 35.8 | . | 0.2
CC=Cc1ccc2n(c1=O)C[C@@H]1[C@@H](CO)[C@H](C(=O)NCCCN3CCOCC3)N(C)[C@H]21 (mixture of isomers) | . | . | -29.5 | .
CCOc1cc(CO)cc(Br)c1OCC(=O)Nc1ccccc1C | -1.6 | -12.4 | 3.4 | -0.2
C[C@H](CO)N1C[C@H](C)[C@@H](CN(C)Cc2ccc(Cl)c(Cl)c2)Oc2ccc(NC(=O)C3CC3)cc2C1=O | . | . | 3.1 | .
COc1cc(OC)c2c(=O)c(OC)c(-c3ccc(OC)c(OC)c3)oc2c1 | 20.7 | 16.6 | . | 0.6
COc1cc2c(cc1OC)CN(C(=O)c1ccc([N+](=O)[O-])o1)CC2 | 24.9 | 49.7 | 0.0 | -0.1
O=C(O)c1cccc(-c2ccc(/C=N/Nc3nn[nH]n3)o2)c1 | 14.1 | -13.0 | 67.5* | 1.5
COc1ccc(C(c2c(C)[nH][nH]c2=O)c2c(C)[nH][nH]c2=O)cc1Br | -0.3 | 2.3 | 20.2 | 1.3
C[C@H](CO)N1C[C@H](C)[C@H](CN(C)C(=O)C2CCC2)Oc2cc(-c3cccnc3)ccc2S1(=O)=O | . | . | 16.2 | .
CN1CCc2c(sc(NC(=O)c3ccc4ccccc4c3)c2C(N)=O)C1 | 8.0 | 54.9* | -14.9 | 0.7
CCOc1ccc(-n2c(SCc3nc(-c4cccs4)no3)nnc2-c2ccncc2)cc1 | 27.1 | 64.2* | -0.9 | -0.3
SMILES | AI-2 QS mod | T cruzi inh | ARNT-TACC3 inh | HIF activator
COc1ccc(NC(=O)Nc2ccc3c(c2)CC(=O)N([C@H](C)CO)C[C@H](C)[C@@H](CN(C)Cc2ccc(Cl)c(Cl)c2)O3)cc1 | . | . | 10.6 | .
Cc1cccc(-n2nc([N+](=O)[O-])c(N3CCN(C(=O)c4ccco4)CC3)[n+]2[O-])c1 | 37.9 | 43.7 | 1.9 | 0.0
Nc1nc(-c2ccccc2)cn1N | 8.1 | 22.9 | 48.3* | 0.3
COCC(=O)Nc1ncc(S(=O)(=O)c2ccc([N+](=O)[O-])cc2)s1 | 74.4 | 26.6 | 8.6 | -0.1
Cc1ccc(C(=O)Nc2cccc([N+](=O)[O-])c2)cc1S(=O)(=O)Nc1ccc(NC(=O)c2ccccc2)cc1 | -2.6 | 43.3 | -1.9 | 139.9*
COc1cccc(NC(=O)N(C)C[C@H]2Oc3ncc(/C=C/c4ccccc4)cc3C(=O)N([C@H](C)CO)C[C@@H]2C)c1 | . | . | 6.8 | .
CC(=O)Nc1ccc2c(c1)C(=O)N(C)[C@H]1CC[C@H](CC(=O)Nc3cccc(Cl)c3)O[C@@H]1CO2 | . | . | -5.1 | .
